High-throughput results (PubChem BioAssay)
Sampled rows, rich in hits. Any-hit rate of the full collection: about 1.5%.
EBI2 block – antagonists of human EBI2 receptor; P32249; EBI2 beta-arrestin recruitment, luminescence, 7a,25-OHC stimulated; inhibition, % at 5 µM; 360,000 tested, 0.81% active; in the data active = inhibition above about 38%;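 note: enzyme fragment complementation signal reports receptor beta-arrestin coupling in cells; 0% = agonist plus DMSO wells and 100% = wells without agonist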
Target sequence (P32249 whole entry, looked up, the tested form may be a part): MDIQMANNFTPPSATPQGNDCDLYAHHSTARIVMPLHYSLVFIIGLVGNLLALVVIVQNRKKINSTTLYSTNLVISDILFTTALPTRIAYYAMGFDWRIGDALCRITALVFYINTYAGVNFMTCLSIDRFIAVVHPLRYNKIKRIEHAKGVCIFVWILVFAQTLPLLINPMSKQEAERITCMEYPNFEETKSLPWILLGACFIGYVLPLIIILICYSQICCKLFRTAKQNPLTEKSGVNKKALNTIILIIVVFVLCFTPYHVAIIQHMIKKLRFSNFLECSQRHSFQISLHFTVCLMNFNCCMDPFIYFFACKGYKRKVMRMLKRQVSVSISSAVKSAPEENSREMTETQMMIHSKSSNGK
CXCR6 inh – CXCR6 (human) receptor inhibition. 360,000 tested, 0.36% active. inhibition, % at 20 µM. CHO-K1 PathHunter CXCR6 beta-arrestin, luminescence. AID 602244. O00574; in the data active = inhibition above about 34%, passing the limit was not always enough;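 note: antagonist mode with CXCL16 agonist at 10 nM final; 0% = 10 nM CXCL16 with DMSO and 100% = unstimulated wells without agonist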
APJ agonist – activates the human apelin receptor APJ | P35414 | CHO-K1 APJ PathHunter beta-arrestin, luminescence; 0% DMSO wells, 100% apelin | activation, % at 20 µM | 330,000 tested, 0.11% active;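 active = activation more than six SD over the plate average, tested at 20 µM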;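 note: 0% = DMSO alone and 100% = apelin-13 at 10 nM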
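assay system = CHO-K1 APJ beta-arrestin complementation cell line | input = cell density 1000 per well | dosing = compound 20 µM once, DMSO 1% | timing = compound 90 min 25 °C, reagent 1 h | measured by = luminescence from split beta-galactosidase complementation, Galacton Star/Emerald II substrate | read-out basis = APJ agonist activity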
APJ antag – antagonists of human APJ apelin receptor; inhibition, % at 20 µM; 330,000 tested, 0.32% active; CHO-K1 APJ beta-arrestin complementation, luminescence; AID 2521; P35414;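 active = inhibition above about 40% at 20 µM, limit read from the data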;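 note: cells challenged with 10 nM apelin-13 agonist together with compound; plate controls were apelin-13 plus DMSO wells for no effect and DMSO wells lacking apelin-13 for full effect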
CCR6 antagonist – antagonists of human CCR6 receptor | P51684 | CHO-K1 CCR6 PathHunter beta-arrestin, luminescence, CCL20-stimulated | 340,000 tested, 0.49% active | inhibition, % at 20 µM;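 active = compounds whose inhibition of the agonist-driven luminescence signal at 20 µM reaches about 50%, limit read from the data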;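 note: cells stimulated with CCL20 at 14 nM final; plate controls were DMSO with CCL20 for no effect and DMSO without agonist for full effect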
APJ ag confirm – confirmation of human APJ apelin receptor agonists; shares compounds with APJ agonist; CHO-K1 APJ PathHunter beta-arrestin, luminescence; activation, % at 20 µM; 310 tested, 10% active; AID 2764;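 active = activation above 40%, taking the highest of four retests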;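 note: plate controls were DMSO wells for no effect and apelin-13 at 10 nM for full effect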
APJ antag confirm – confirmation of human APJ apelin receptor antagonists. shares compounds with APJ antag. APJ beta-arrestin recruitment, luminescence, antagonist mode. 950 tested, 66% active. inhibition, % at 20 µM. AID 2766; in the data active = inhibition above about 50%
* = called active by the depositor; / = no result shown; ! = not confirmed by another sample.

SMILES	EBI2 block	CXCR6 inh	APJ agonist	APJ antag	CCR6 antagonist	others
COCCCn1c(N)c(C(=O)OCCOC)c2nc3ccccc3nc21	13	-5	-9	10	13
C[C@H](NC(=O)N1C[C@H]2C[C@@H](C1)c1cccc(=O)n1C2)C(=O)Nc1ccc(F)c(F)c1	2	-5	-2	-71	-6
C=C1C(=O)O[C@@H]2C[C@@H](C)[C@@H]3C=CC(=O)[C@@]3(C)[C@@H](O)[C@H]12	57*	31	-9	47*	45	APJ antag confirm=69*
Cc1cccc(C)c1-n1nnnc1C(c1cccs1)N1CCC(n2c(=O)[nH]c3ccccc32)CC1 (centres undefined)	13	14	/	/	/
CC1=CC2/C=C(\C)CCC(O)C(O)/C=C/C(=O)C23C(=O)NC(CC(C)C)C3C1C (centres undefined)	47*	29	-1	19	33
ON1C2CCCCC2N(O)C1c1ccccc1 (centres undefined)	-1	34	-15	33	67*
CC1CCCN(CC(=O)c2ccc(Cl)c(Cl)c2)C1 (centres undefined)	16	66*	-15	122*	101*	APJ antag confirm=158*
CCCOc1ccc(C(=O)NC(=S)N2C[C@H]3C[C@H](C2)c2cccc(=O)n2C3)cc1	-3	-2	-1	10	-7
CN(C)C1C(=O)C(C(N)=O)=C(O)C2(O)C(=O)C3=C(O)c4c(O)cccc4C(C)(O)C3C(O)C12 (centres undefined)	-8	-9	0	15	3
CN(C)c1ccc2c(c1)N=C(c1ccco1)OP2(=S)N1CCOCC1 (centres undefined)	-3	-2	-2	19	1
COc1cc(/C=C(/C)[N+](=O)[O-])ccc1OCc1ccccc1Cl	72*	50*	5	28	61*
COc1ccc(CN2C(=O)NC(=O)/C(=C\c3ccco3)C2=O)cc1	0	-16	18*	5	15	APJ ag confirm=13
O=C(COc1ccccc1)N1CCN(C2CC3CCC2C3)CC1 (centres undefined)	37	-5	-4	-6	12
COc1ccc(N2C(=O)/C(=C/C=C/c3ccccc3[N+](=O)[O-])C(=O)NC2=S)cc1	/	/	2	-1	59*
CN(C)c1ccc(/C=C/c2cc[n+](C)c3ccccc23)cc1	4	36	/	/	54*!
CC(C)CCn1c(N)c(C(=O)OCC2CCCO2)c2nc3ccccc3nc21 (centres undefined)	7	23	-4	50*	14	APJ antag confirm=53*
O=C1NC(=O)N(Cc2ccco2)C(=O)/C1=C/c1ccc(-c2cccc([N+](=O)[O-])c2)o1	24	35	-4	24	65*
Cc1ccccc1N1CCN(C2CCCN(C(=O)Cc3c(C)noc3C)C2)CC1 (centres undefined)	-4	-2	-4	11	2
CC(C)(C)C(=O)O[C@H]1CC[C@@]2(C)C(=CC(=O)C3C2CC[C@]2(C)C(=O)[C@@H](F)CC32)C1 (some centres undefined)	-9	-4	3	3	0
CC(NS(C)(=O)=O)c1nnc2n1-c1ccc(Br)cc1C(c1ccccc1Cl)=NC2 (centres undefined)	0	-2	3	-10	-2
CCn1c(O)c(N=Nc2cccc(S(=O)(=O)N3CCOCC3)c2)c(=O)n(CC)c1=S	12	3	-5	20	24
CCCCn1c(NC(=O)c2ccco2)c(C(=O)OCC)c2nc3ccccc3nc21	18	21	-22	64*	58*	APJ antag confirm=55*
CC1CCC(N2CCN(C(=O)COc3ccccc3)CC2)CC1 (centres undefined)	32	9	1	-20	0
COc1ccc(C(=O)C2CCCN(CCO)C2)c(C)c1 (centres undefined)	1	14	-2	111*	-3	APJ antag confirm=26
O=C(c1cc2c(s1)-c1ccccc1OC2)N1CCC2(CC1)OCCO2	88*	0	-5	-6	8
SMILES	EBI2 block	CXCR6 inh	APJ agonist	APJ antag	CCR6 antagonist	others
COc1ccc(OC)c(N2C(=O)NC(=O)/C(=C/c3ccc([N+](=O)[O-])s3)C2=O)c1	-10	1	1	-31	12
OCCOCC#CCN1CCOCC1	-5	-9	-4	-5	-10
C=C1C(=O)O[C@@H]2C[C@@H](C)[C@@H]3C4OC4C(=O)[C@@]3(C)[C@@H](O)[C@H]12 (some centres undefined)	42	34	2	42*	29	APJ antag confirm=42
CCOC(=O)[C@]12Cc3cc(C)ccc3[C@H]1N(CCC(=O)OC)C(=O)c1ccccc12	-4	7	/	/	/
Cc1cc(=O)oc2cc(OCC(=O)N3CCN(Cc4ccc5c(c4)OCO5)CC3)ccc12	10	0	-9	11	10
COCCNC(=O)c1c(N)n(CCC(C)C)c2nc3ccccc3nc12	20	-2	-11	34	14
CCOC(=O)C1(c2ccccc2)CCN(CCC(=O)Nc2ccc(C(=O)OC)cc2)CC1	13	2	-2	10	14
CN1C[C@H](CO)C=C2c3cccc4[nH]cc(c34)C[C@H]21	-5	-8	17*	-127	3	APJ ag confirm=-4
O=C(c1ccc2c(c1)OCO2)C1CCCN(CC2CCCCC2)C1 (centres undefined)	4	5	-3	10	-1
CCCCn1c(NS(=O)(=O)c2ccc(C)cc2)c(C(=O)OCC)c2nc3ccccc3nc21	4	-3	-14	65*	59*	APJ antag confirm=-4
CC12CC(=O)C3C(CCC4CC(=O)C=CC43C)C1CCC2=O (centres undefined)	1	0	/	/	9
CC[n+]1c(/C=C/C=C/c2ccc(N(C)C)cc2)sc2ccccc21	13	53*	-4	35	70*
CC(=O)CC(c1ccc2c(c1)OCO2)c1c(O)c2ccccc2oc1=O (centres undefined)	-4	0	/	/	/
COc1ccc(-n2c(/C=C/c3ccc(O)c(OC)c3)nc3ccccc3c2=O)cc1	-13	10	-2	-17	19
CCOC(=O)c1c(NS(=O)(=O)c2ccccc2)n(CCCOC)c2nc3ccccc3nc12	8	18	-7	50*	60*	APJ antag confirm=9
CCCCCn1c(N)c(C(=O)NCc2cccs2)c2nc3ccccc3nc21	/	/	-7	45*	12	APJ antag confirm=47
CCCCn1c(N)c(C(=O)NCc2cccs2)c2nc3ccccc3nc21	15	1	-9	49*	6	APJ antag confirm=6
O=[N+]([O-])/C=C/c1c(Cl)cccc1Cl	-24	100*	/	/	105*
CCOC(=O)[C@]12Cc3cc(C)ccc3[C@H]1N(C1CCCCC1)C(=O)c1cc(OC)ccc12	76*	26	/	/	/
COc1cc(/C=C/[N+](=O)[O-])ccc1O	-26	28	1	-15	56*
CC12CCCCC1=NC(c1ccc(Br)cc1)N2O (centres undefined)	-6	34	-12	51*	55*	APJ antag confirm=39
